The target in one series is MMP-2 (Homo sapiens, UniProt P08253). Description: In vitro MMP-2 inhibition, colorimetric kit. The series is classed as biochemical. The conditions noted are these: read-out: MMP-2 IC50.
The target of another series is MMP-9 (Homo sapiens, UniProt P14780). Description: In vitro MMP-9 inhibition, colorimetric kit. It counts as biochemical.
The test system of series [1] is MCF-7 cells. Description: Flow cytometric annexin V/PI analysis of apoptosis. It counts as cell-based, human. The conditions noted are these: MCF-7, 72 h, mean ± SEM. Background: In flow cytometry, cells or beads pass a laser one at a time.
The subject of series [2] is MCF-7 cells. The experiment in a line: MTT cytotoxicity on breast cancer cells. The series is classed as cell-based, human. In short, it runs like this: (§1)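 Test compounds (free s-triazine dendrimers and their quercetin, lactobionic acid and PEG conjugates) were screened by MTT assay against MCF-7 breast and HepG-2 hepatocellular carcinoma cells. IC50 values are reported in μM as mean ± SEM of three measurements. Differences were tested by one-way ANOVA with Tukey's test, with p < 0.05 taken as significant. SI was tabulated against Wi-38 values.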

The test system of series [3] is HepG-2 cells. The experiment in a line: Flow cytometric annexin V/PI analysis of apoptosis. The series is classed as cell-based, human. The conditions noted are these: HepG-2, 72 h, mean ± SEM.
The subject of the next series is Wi-38 cells. Description: MTT cytotoxicity on normal human fibroblasts. It counts as cell-based. An outline of the steps: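 Normal human lung fibroblasts (Wi-38) were exposed to free s-triazine dendrimers and their conjugates, and viability was read by MTT assay. Safety was expressed as EC100 in μM, the concentration giving 100% growth of normal cells, as mean ± SEM of three measurements. Groups were compared by one-way ANOVA with Tukey's test at p < 0.05.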

The subject of series [4] is VEGF. Description: VEGF gene expression by quantitative real-time PCR. The series is classed as cell-based, human. The conditions noted are these: MCF-7, compared to untreated cells, mean ± SEM.
In series [5] the test system is VEGF. The experiment in a line: VEGF gene expression by quantitative real-time PCR. The series is classed as cell-based, human. The conditions noted are these: HepG-2, compared to untreated cells, mean ± SEM. (In qPCR the cycle at which signal appears reflects the starting amount.)
For series [6], the system named is HepG-2 cells. Description: MTT cytotoxicity on hepatocellular carcinoma cells. The series is classed as cell-based, human. An outline of the steps: as §1
Setting [7] is: selectivity index versus normal Wi-38 cells.

MMP-9, sequence (P14780 94-707): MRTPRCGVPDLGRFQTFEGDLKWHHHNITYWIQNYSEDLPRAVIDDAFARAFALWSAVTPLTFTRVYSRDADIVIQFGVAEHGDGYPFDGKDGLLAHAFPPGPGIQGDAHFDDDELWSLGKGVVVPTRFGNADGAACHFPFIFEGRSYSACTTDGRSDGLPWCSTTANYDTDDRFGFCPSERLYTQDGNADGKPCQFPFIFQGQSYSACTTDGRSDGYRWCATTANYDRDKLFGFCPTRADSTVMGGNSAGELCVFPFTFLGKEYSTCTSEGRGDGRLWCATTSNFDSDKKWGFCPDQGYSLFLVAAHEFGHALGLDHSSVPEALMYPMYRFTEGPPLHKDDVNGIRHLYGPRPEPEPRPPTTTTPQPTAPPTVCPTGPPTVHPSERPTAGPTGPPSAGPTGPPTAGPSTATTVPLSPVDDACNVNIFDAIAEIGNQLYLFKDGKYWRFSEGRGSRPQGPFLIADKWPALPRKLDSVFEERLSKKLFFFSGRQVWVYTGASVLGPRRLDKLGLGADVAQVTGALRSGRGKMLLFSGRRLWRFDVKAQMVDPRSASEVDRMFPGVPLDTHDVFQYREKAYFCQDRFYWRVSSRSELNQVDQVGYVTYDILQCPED
MMP-2, sequence (P08253 110-446 limits assumed): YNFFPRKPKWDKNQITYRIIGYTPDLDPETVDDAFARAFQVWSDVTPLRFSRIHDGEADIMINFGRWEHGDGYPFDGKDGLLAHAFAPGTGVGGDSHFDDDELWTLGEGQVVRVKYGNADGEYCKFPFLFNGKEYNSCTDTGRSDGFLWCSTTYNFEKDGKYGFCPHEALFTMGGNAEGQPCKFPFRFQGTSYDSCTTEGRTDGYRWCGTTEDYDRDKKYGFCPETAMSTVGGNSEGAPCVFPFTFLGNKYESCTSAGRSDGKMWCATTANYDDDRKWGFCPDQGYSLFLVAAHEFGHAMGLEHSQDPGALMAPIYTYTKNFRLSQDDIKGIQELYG

Regarding `COc1ccc(S(=O)(=O)N(CC(=O)NO)CC(C)C)cc1` [NNGH, N-isobutyl-N-(4-methoxyphenylsulfonyl)glycyl hydroxamic acid], the IC50 is 0.299 µM at MMP-2 and 0.277 µM at MMP-9 (read-out: MMP-9 IC50). On MMP-9 (SI = IC50 (MMP-2)/IC50 (MMP-9), text: folds), this compound had an MMP-2/MMP-9 selectivity of 1.08.

For the compound `O=c1c(O)c(-c2ccc(O)c(O)c2)oc2cc(O)cc(O)c12` [Qur, quercetin], the entries for the “Total % of the apoptotic population” value in the series with MCF-7 cells [1] and with HepG-2 cells [3] were 47.00 ± 1.83 % and 24.20 ± 0.895 %, respectively. The IC50 came to 35.3 ± 0.475 µM with MCF-7 cells [2] (Homo sapiens, MCF7, 72 h, read-out: MCF-7 IC50); 294 ± 12.6 µM in the series on Wi-38 cells (Homo sapiens, WI-38, read-out: Wi-38 IC50); 34.32 ± 0.128 µM in the series on HepG-2 cells [6] (Homo sapiens, HepG2, 72 h, read-out: HepG-2 IC50). In addition, in the series on MCF-7 cells [2] (setting [7]), the “MCF-7 SI” value turned out to be 8.339. Further, the “selectivity index (SI)” value in the series with MCF-7 cells [2] (stated for MCF-7 and HepG-2 together, versus Wi-38) is on record as around 8.5. Besides, in the series with Wi-38 cells (effective safe concentration at 100% cell viability, Wi-38, 72 h, mean ± SEM), the EC100 was 70.57 ± 0.950 µM. Moreover, the “VEGF relative fold change” value came out at 0.683 ± 0.029 in the series on VEGF [4] and 0.708 ± 0.012 in the series on VEGF [5]. The “HepG-2 SI” value with HepG-2 cells [6] (setting [7]) is 8.573.

Broadly, the IC50 is the concentration that gives 50% inhibition.
